Laboratory results as given in ChEMBL document CHEMBL1134863, “Antifungal activity of bifunctional sphingolipids. Intramolecular synergism within long-chain alpha,omega-bis-aminoalcohols” (2002).
“And” between values parts separate entries of the source, which are not always exact repeats. Equal entries are not always repeated. The source made the active and inactive calls. The rule behind the calls is not given here.

Legend:
[1] = test system: Nakaseomyces glabratus; assay: Minimum inhibitory concentration against Candida glabrata; assay type: functional
Procedure, shortened: (§1)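 Microbroth dilution assay, modified from a published method, against C. glabrata (fluconazole-resistant strain). MIC values come from duplicate experiments.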

[2] = test system: Nakaseomyces glabratus; assay: Fungicidal versus fungistatic activity of bifunctional sphingolipids against Candida glabrata at a concentration of 1 ug/mL before dilution replating; growth in media; assay type: functional, organism-based
[3] = test system: Nakaseomyces glabratus; assay: Fungicidal versus fungistatic activity of bifunctional sphingolipids against Candida glabrata at a concentration of 0.3 ug/mL before dilution replating; growth in media; assay type: functional, organism-based
[4] = test system: Nakaseomyces glabratus; assay: Fungicidal versus fungistatic activity of bifunctional sphingolipids against Candida glabrata at a concentration of 6 ug/mL before dilution replating; no fungistatic growth on plate; assay type: functional, organism-based
[5] = test system: Nakaseomyces glabratus; assay: Fungicidal versus fungistatic activity of bifunctional sphingolipids against Candida glabrata at a concentration of 5 ug/mL before dilution replating; growth in media; assay type: functional, organism-based
[6] = test system: Nakaseomyces glabratus; assay: Fungicidal versus fungistatic activity of bifunctional sphingolipids against Candida glabrata at a concentration of 10 ug/mL before dilution replating; no fungicidal growth on plate; assay type: functional, organism-based
[7] = test system: Nakaseomyces glabratus; assay: Fungicidal versus fungistatic activity of bifunctional sphingolipids against Candida glabrata at a concentration of 3 ug/mL before dilution replating; growth in media; assay type: functional, organism-based
[8] = test system: Nakaseomyces glabratus; assay: Antifungal minimum inhibitory concentration of compound against Candida glabrata; Inactive; assay type: functional, organism-based; procedure, shortened: as §1
[9] = test system: Nakaseomyces glabratus; assay: Fungistatic activity of bifunctional sphingolipids against Candida glabrata at a concentration of 30 ug/mL before dilution replating; no growth in media; assay type: functional, organism-based
[10] = test system: Nakaseomyces glabratus; assay: Fungistatic activity of bifunctional sphingolipids against Candida glabrata at a concentration of 10 ug/mL before dilution replating; growth in media; assay type: functional, organism-based
[11] = test system: Nakaseomyces glabratus; assay: Fungistatic activity of bifunctional sphingolipids against Candida glabrata at a concentration of 6 ug/mL before dilution replating; growth in media; assay type: functional, organism-based
[12] = test system: Nakaseomyces glabratus; assay: Fungistatic activity of bifunctional sphingolipids against Candida glabrata at a concentration of 5 ug/mL before dilution replating; growth in media; assay type: functional, organism-based
[13] = test system: Nakaseomyces glabratus; assay: Fungistatic activity of bifunctional sphingolipids against Candida glabrata at a concentration of 12 ug/mL before dilution replating; growth in media; assay type: functional, organism-based
[14] = test system: Nakaseomyces glabratus; assay: Fungistatic activity of bifunctional sphingolipids against Candida glabrata at a concentration of 0.3 ug/mL before dilution replating; growth in media; assay type: functional, organism-based
[15] = test system: Nakaseomyces glabratus; assay: Fungistatic activity of bifunctional sphingolipids against Candida glabrata at a concentration of 1 ug/mL before dilution replating; growth in media; assay type: functional, organism-based
[16] = test system: Nakaseomyces glabratus; assay: Fungistatic activity of bifunctional sphingolipids against Candida glabrata at a concentration of 3 ug/mL before dilution replating; growth in media; assay type: functional, organism-based
[17] = test system: Nakaseomyces glabratus; assay: Fungicidal versus fungistatic activity of bifunctional sphingolipids against Candida glabrata at a concentration of 5 ug/mL before dilution replating; no fungistatic growth on plate; assay type: functional, organism-based
[18] = test system: Nakaseomyces glabratus; assay: Fungicidal versus fungistatic activity of bifunctional sphingolipids against Candida glabrata at a concentration of 12 ug/mL before dilution replating; no growth in media; assay type: functional, organism-based
[19] = test system: Nakaseomyces glabratus; assay: Fungicidal versus fungistatic activity of bifunctional sphingolipids against Candida glabrata at a concentration of 5 ug/mL before dilution replating; no growth in media; assay type: functional, organism-based
[20] = test system: Nakaseomyces glabratus; assay: Fungicidal versus fungistatic activity of bifunctional sphingolipids against Candida glabrata at a concentration of 6 ug/mL before dilution replating; no growth in media; assay type: functional, organism-based
[21] = test system: Nakaseomyces glabratus; assay: Fungicidal versus fungistatic activity of bifunctional sphingolipids against Candida glabrata at a concentration of 3 ug/mL before dilution replating; no fungistatic growth on plate; assay type: functional, organism-based
[22] = test system: Nakaseomyces glabratus; assay: Fungicidal versus fungistatic activity of bifunctional sphingolipids against Candida glabrata at a concentration of 1 ug/mL before dilution replating; no fungistatic growth on plate; assay type: functional, organism-based
[23] = test system: Nakaseomyces glabratus; assay: Fungicidal versus fungistatic activity of bifunctional sphingolipids against Candida glabrata at a concentration of 10 ug/mL before dilution replating; no growth in media; assay type: functional, organism-based
[24] = test system: Nakaseomyces glabratus; assay: Fungicidal versus fungistatic activity of bifunctional sphingolipids against Candida glabrata at a concentration of 12 ug/mL before dilution replating no fungistatic growth on plate; assay type: functional, organism-based
[25] = test system: Nakaseomyces glabratus; assay: Fungicidal versus fungistatic activity of bifunctional sphingolipids against Candida glabrata at a concentration of 6 ug/mL before dilution replating; growth in media; assay type: functional, organism-based
[26] = test system: Nakaseomyces glabratus; assay: Fungicidal versus fungistatic activity of bifunctional sphingolipids against Candida glabrata at a concentration of 10 ug/mL before dilution replating; no fungistatic growth on plate; assay type: functional, organism-based
[27] = test system: Nakaseomyces glabratus; assay: Fungicidal versus fungistatic activity of bifunctional sphingolipids against Candida glabrata at a concentration of 3 ug/mL before dilution replating; no growth in media; assay type: functional, organism-based
[28] = test system: Nakaseomyces glabratus; assay: Fungicidal versus fungistatic activity of bifunctional sphingolipids against Candida glabrata at a concentration of 0.3 ug/mL before dilution replating; (fungicidal, no growth on plate) no growth in media; assay type: functional, organism-based
[29] = test system: Nakaseomyces glabratus; assay: Fungicidal versus fungistatic activity of bifunctional sphingolipids against Candida glabrata at a concentration of 1 ug/mL before dilution replating; no (fungicidal, no growth on plate) growth in media; assay type: functional, organism-based
[30] = Nakaseomyces glabratus, read-out: MIC

Molecule: Hexadecyl-trimethyl-ammonium bromide
- MIC [1]: 5 µg/mL and 14 µM

Molecule: C[C@@H](N)[C@H](O)CCCCCCCCCCCCCCC(=O)CCCCCCC[C@@H](OC[C@H]1O[C@@H](O)[C@H](O)[C@@H](O)[C@@H]1O)[C@@H](N)CO
- Activity [2]: growth in media
- Activity [3]: growth in media
- Activity [4]: growth in media
- Activity [5]: growth in media
- MIC [1, 30]: 10 µg/mL and 15 µM
- Activity [6]: growth in media
- Activity [7]: growth in media

Molecule: CCC[C@@H](O)[C@@H](N)CO
- MIC [1, 30]: > 100 µg/mL
- MIC [8]: inactive

Molecule: C[C@H](NC(=O)c1ccccc1)[C@@H](CCCCCCCCCCCCCCCCCCCC[C@@H](OC(=O)c1ccccc1)[C@H](C)NC(=O)c1ccccc1)OC(=O)c1ccccc1
- MIC [1, 30]: > 100 µg/mL
- MIC [8]: inactive

Molecule: CCCCCCCCCCCCC/C=C/[C@@H](O)[C@@H](N)CO [SPHINGOSINE]
- NA [9]: Partially active
- Activity [10]: inactive
- Activity [11]: inactive
- Activity [12]: inactive
- Activity [13]: inactive
- Activity [14]: inactive
- MIC [1, 30]: 30 µg/mL and 100 µM
- Activity [15]: inactive
- Activity [16]: inactive

Molecule: C[N+](C)(C)CCCCCCCCCCCC[N+](C)(C)C.[Cl-].[Cl-]
- MIC [1, 30]: > 100 µg/mL
- MIC [8]: inactive

Molecule: C[C@@H](N)[C@H](O)CCCCCCCCCCCCCCC(=O)CCCCCCC[C@@H](O)[C@@H](N)CO
- Activity [2]: growth in media
- Activity [3]: growth in media
- Activity [4]: growth in media
- MIC [1, 30]: 3 µg/mL and 6.2 µM
- Activity [17]: growth in media
- Activity [18]: growth in media
- Activity [6]: growth in media
- Activity [7]: growth in media

Molecule: CCC[C@@H](O)[C@H](C)N
- MIC [1, 30]: > 100 µg/mL
- MIC [8]: inactive

Molecule: OC(Cn1cncn1)(Cn1cncn1)c1ccc(F)cc1F [FLUCONAZOLE]
- Activity [19]: growth in media
- Activity [3]: growth in media
- Activity [20]: growth in media
- Activity [21]: growth in media
- MIC [1]: >=100 ug ml-1
- MIC [1, 30]: > 64 µg/mL
- Activity [18]: growth in media
- Activity [22]: growth in media
- Activity [23]: growth in media

Molecule: CCC[C@@H](OC(=O)c1ccccc1)[C@H](COC(=O)c1ccccc1)NC(=O)c1ccccc1
- MIC [1, 30]: > 100 µg/mL
- MIC [8]: inactive

Molecule: NCCCCCCCCCCCCN
- MIC [1, 30]: > 100 µg/mL

Molecule: C[C@H](N)[C@H](O)CCCCCCCCCCCCCCCCCCCC[C@@H](O)[C@H](C)N
- Activity [24]: growth in media
- Activity [2]: growth in media
- Activity [3]: growth in media
- Activity [5]: growth in media
- MIC [1, 30]: 10 µg/mL and 24 µM
- Activity [25]: growth in media
- Activity [26]: growth in media
- Activity [7]: growth in media

Molecule: C[C@@H]1[C@H](O)[C@@H](C)/C=C/C=C/C=C/C=C/C=C/C=C/C=C/[C@H](O[C@@H]2O[C@H](C)[C@@H](O)[C@H](N)[C@@H]2O)C[C@@H]2O[C@](O)(C[C@@H](O)C[C@@H](O)[C@H](O)CC[C@@H](O)C[C@@H](O)CC(=O)O[C@H]1C)C[C@H](O)[C@H]2C(=O)O
- Activity [19]: no growth in media
- Activity [20]: no growth in media
- Activity [27]: no growth in media
- Activity [28]: no growth in media
- Activity [18]: no growth in media
- Activity [29]: no growth in media
- Activity [23]: no growth in media

Molecule: NCCCCCCN
- MIC [1, 30]: > 100 µg/mL
- MIC [8]: inactive
